Data reported in ChEMBL document CHEMBL1777776, “Identification of 2-mercaptohexanoic acids as dual inhibitors of 5-lipoxygenase and microsomal prostaglandin E₂ synthase-1” (Bioorg Med Chem, 2011).
Calls of active or inactive are those of the source. The calls are words filed in the database; no cut-off is given here.

Legend:
[1] = test system: A549; test: Cytotoxicity against human A549 cells assessed as cell viability at 10 uM after 16 hrs by MTT assay; format: cell-based; settings: a549, 5 h, in the assay text read “5 hrs” for “16 hrs”
In short: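 A549 cells plated at 4 × 10⁴ cells per well, incubated 16 h at 37 °C, 5% CO₂, then exposed to 10 µM compound or DMSO (≤0.3% final) for 5 h. MTT added for 4 h, formazan solubilized with SDS in 20 mM HCl, absorbance at 595 nm read relative to vehicle-treated cells.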

[2] = target: T1, Polyunsaturated fatty acid 5-lipoxygenase (Homo sapiens, UniProt P09917); test: Inhibition of 5-lipoxygenase in A23187-stimulated human PMNL assessed as enzyme product formation preincubated 15 mins by RP-HPLC analysis in presence of exogenous arachidonic acid
T1 sequence (P09917 whole entry): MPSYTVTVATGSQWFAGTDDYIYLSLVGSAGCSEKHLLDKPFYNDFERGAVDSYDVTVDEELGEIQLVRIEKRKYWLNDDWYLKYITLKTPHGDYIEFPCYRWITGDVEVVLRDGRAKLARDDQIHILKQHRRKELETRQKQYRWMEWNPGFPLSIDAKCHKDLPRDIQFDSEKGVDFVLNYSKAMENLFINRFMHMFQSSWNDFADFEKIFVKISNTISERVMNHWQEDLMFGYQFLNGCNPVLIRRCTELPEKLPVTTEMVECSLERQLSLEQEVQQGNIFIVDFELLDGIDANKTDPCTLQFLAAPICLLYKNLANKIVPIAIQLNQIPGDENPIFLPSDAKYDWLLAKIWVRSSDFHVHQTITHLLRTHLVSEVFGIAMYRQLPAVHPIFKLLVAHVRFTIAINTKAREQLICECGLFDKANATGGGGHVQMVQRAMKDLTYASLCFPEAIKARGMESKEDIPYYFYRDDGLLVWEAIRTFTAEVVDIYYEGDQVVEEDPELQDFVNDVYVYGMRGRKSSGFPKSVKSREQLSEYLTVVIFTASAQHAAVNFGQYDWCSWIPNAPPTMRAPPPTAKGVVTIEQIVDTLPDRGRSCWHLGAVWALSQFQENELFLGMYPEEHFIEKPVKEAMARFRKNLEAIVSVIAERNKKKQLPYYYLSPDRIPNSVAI
In short: (§1)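 Freshly isolated human PMNL (5 × 10⁶/ml PGC buffer: PBS pH 7.4, 1 mg/ml glucose, 1 mM CaCl₂) preincubated with compound 15 min at 37 °C. Stimulated with 2.5 µM A23187 plus exogenous AA for 10 min at 37 °C. Stopped with methanol, PGB₁ added as internal standard, lipoxygenase products analysed by HPLC. Mean of n = 3–5.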

[3] = target: T1, Polyunsaturated fatty acid 5-lipoxygenase; test: Inhibition of human recombinant 5-lipoxygenase expressed in Escherichia coli BL21 assessed as enzyme product formation using arachidonic acid as substrate after 10 mins by RP-HPLC analysis
In short: (§2)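 Human 5-LO expressed in E. coli BL21 (pT3-5LO), affinity-purified and used at once. 0.5 µg enzyme in 1 ml PBS/EDTA with 1 mM ATP preincubated with compound 5–10 min at 4 °C, then warmed 30 s at 37 °C. Reaction started with 2 mM CaCl₂ and AA (routinely 20 µM), with or without 1 µM 13(S)-HpODE. Run 10 min at 37 °C, stopped with ice-cold methanol, products analysed by HPLC. Washout: 10-fold dilution (10 to 1 µM).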

[4] = target: T2, Polyunsaturated fatty acid 5-lipoxygenase (Homo sapiens) (UniProt P09917); test: Inhibition of 5-lipoxygenase in A23187-stimulated human PMNL assessed as residual activity by measuring enzyme product formation at 10 uM preincubated 15 mins by RP-HPLC analysis in presence of exogenous arachidonic acid; in short: as §1
T2 sequence (whole entry): T1 sequence (P09917 whole entry)

[5] = target: T2, Polyunsaturated fatty acid 5-lipoxygenase (Homo sapiens); test: Inhibition of human recombinant 5-lipoxygenase expressed in Escherichia coli BL21 assessed as residual activity by measuring enzyme product formation using arachidonic acid as substrate at 10 uM after 10 mins by RP-HPLC analysis; in short: as §2
[6] = target: T3, Prostaglandin E synthase (Homo sapiens, UniProt O14684); test: Inhibition of mPGES-1 in human IL-1beta-stimulated A549 cell microsomes assessed as reduction of PGE2 formation from PGH2 after 15 mins; set-up: species or system Microsome
T3 sequence (O14684 whole entry): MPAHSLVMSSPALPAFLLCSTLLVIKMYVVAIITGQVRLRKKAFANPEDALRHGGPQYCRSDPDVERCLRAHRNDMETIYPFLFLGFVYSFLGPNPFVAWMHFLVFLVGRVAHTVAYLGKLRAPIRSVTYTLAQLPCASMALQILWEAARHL
In short: (§3)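 Microsomes from A549 cells stimulated 72 h with IL-1β (1 ng/ml), diluted to 50 µg/ml in 0.1 M potassium phosphate pH 7.4 with 2.5 mM glutathione. Preincubated with compound (1% DMSO final) 15 min at 4 °C. Reaction started with 20 µM PGH₂, run 1 min at 4 °C, stopped with FeCl₂/citric acid containing 11β-PGE₂; PGE₂ quantified. Mean of n = 3–5.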

[7] = target: T4, Prostaglandin E synthase (Homo sapiens) (UniProt O14684); test: Inhibition of mPGES-1 in human IL-1beta-stimulated A549 cell microsomes assessed as residual activity by measuring reduction of PGE2 formation from PGH2 at 10 uM after 15 mins; settings: Microsome; in short: as §3
T4 sequence (whole entry): T3 sequence (O14684 whole entry)

[8] = target: T5, Prostaglandin G/H synthase 1 (Ovis aries) (UniProt P05979); test: Inhibition of ovine COX1 assessed as residual activity at 10 uM after 5 mins
T5 sequence (whole entry): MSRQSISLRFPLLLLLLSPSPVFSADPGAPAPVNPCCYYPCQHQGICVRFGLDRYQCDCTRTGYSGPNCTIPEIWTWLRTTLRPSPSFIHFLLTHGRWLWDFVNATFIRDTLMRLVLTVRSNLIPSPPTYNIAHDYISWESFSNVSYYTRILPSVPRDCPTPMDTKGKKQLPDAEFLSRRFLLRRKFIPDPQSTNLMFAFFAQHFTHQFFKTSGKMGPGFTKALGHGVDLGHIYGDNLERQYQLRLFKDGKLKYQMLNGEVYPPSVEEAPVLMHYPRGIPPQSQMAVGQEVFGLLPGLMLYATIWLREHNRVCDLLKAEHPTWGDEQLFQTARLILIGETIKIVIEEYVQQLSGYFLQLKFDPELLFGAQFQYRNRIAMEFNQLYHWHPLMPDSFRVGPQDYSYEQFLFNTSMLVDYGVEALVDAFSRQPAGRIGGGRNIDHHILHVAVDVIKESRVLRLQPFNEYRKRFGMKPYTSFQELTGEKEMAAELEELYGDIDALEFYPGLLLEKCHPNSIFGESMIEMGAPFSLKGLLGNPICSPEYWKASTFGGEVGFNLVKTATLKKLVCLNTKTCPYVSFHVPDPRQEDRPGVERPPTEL
In short: (§4)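 Ovine COX-1 (50 units) or human recombinant COX-2 (20 units) in 1 ml 100 mM Tris pH 8 with 5 mM glutathione, 5 µM haemoglobin and 100 µM EDTA. Preincubated with 10 µM compound 5 min at 4 °C, warmed 60 s at 37 °C. Started with AA (5 µM for COX-1, 2 µM for COX-2), run 5 min at 37 °C. 12-HHT extracted and analysed by HPLC. n = 3.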

[9] = target: T6, Prostaglandin G/H synthase 2 (Homo sapiens) (UniProt P35354); test: Inhibition of human recombinant COX2 assessed as residual activity at 10 uM after 5 mins; in short: as §4
T6 sequence (whole entry): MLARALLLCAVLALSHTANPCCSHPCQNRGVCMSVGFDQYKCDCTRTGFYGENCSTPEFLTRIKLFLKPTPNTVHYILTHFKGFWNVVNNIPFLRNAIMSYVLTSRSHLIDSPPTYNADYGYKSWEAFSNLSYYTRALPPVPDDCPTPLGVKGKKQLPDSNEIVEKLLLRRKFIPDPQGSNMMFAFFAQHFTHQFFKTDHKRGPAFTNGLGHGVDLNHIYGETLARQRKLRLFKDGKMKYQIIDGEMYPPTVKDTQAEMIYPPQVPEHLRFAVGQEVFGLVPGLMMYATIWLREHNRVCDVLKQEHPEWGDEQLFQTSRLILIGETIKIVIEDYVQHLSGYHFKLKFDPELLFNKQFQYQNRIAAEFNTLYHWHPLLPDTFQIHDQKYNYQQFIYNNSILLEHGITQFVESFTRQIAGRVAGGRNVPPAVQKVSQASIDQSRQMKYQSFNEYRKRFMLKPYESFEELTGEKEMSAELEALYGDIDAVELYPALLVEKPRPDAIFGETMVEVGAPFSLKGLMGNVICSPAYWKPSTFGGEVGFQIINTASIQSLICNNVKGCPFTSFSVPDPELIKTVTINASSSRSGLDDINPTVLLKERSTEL

SMILES	Activity [1]	IC50 [2] [µM]	IC50 [3] [µM]	Activity [4] [%]	Activity [5] [%]	IC50 [6] [µM]	Activity [7] [%]	Activity [8] [%]	inhibition [9]	inhibition [7]
CCCCC(Sc1ccc(OCCCOc2ccc(Cl)cc2OC)cc1)C(=O)O (centres undefined)	Non-toxic	> 10	> 10	79.3	59.2	9.4	–	–	–	–
CCCCC(Cc1ccc(OCCCOc2cccc(C)c2C)cc1)C(=O)O (centres undefined)	Non-toxic	2	> 10	–	70.8	7.1	–	–	–	–
CCCCC(Sc1ccc(OCCCOc2ccccc2C(C)C)cc1)C(=O)O (centres undefined)	Non-toxic	1.6	7.8	–	–	4.1	–	–	–	–
CCCCC(Sc1ccc(OCCCOc2cccc(C(C)C)c2)cc1)C(=O)O (centres undefined)	Non-toxic	1.4	6	–	–	2.7	–	–	–	–
CCCCC(Sc1ccc(OCCCOc2cccc(OC)c2)cc1)C(=O)O (centres undefined)	Non-toxic	4.8	> 10	–	67.7	> 10	59.1	–	–	–
Cc1cccc(OCCCOc2ccc(SCC(=O)O)cc2)c1C	Non-toxic	> 10	> 10	69.6	72.4	> 10	75.4	–	–	–
CCCCC(Sc1ccc(OCCCOc2ccc(Cl)c(C(F)(F)F)c2)cc1)C(=O)O (centres undefined)	Non-toxic	1.5	2	–	–	1.7	–	71.3	inactive	–
CCCCC(Sc1ccc(OCCCOc2cccc(C(F)(F)F)c2)cc1)C(=O)O (centres undefined)	Non-toxic	1.6	9.8	–	–	2	–	–	–	–
Cc1cccc(OCCCOc2ccc(CCC(=O)O)cc2)c1C	Non-toxic	> 10	> 10	80	81.8	> 10	83.9	–	–	–
CCCC[C@@H](Sc1ccc(OCCCOc2cccc(C)c2C)cc1)C(=O)O	Non-toxic	1.1	10	–	–	4.2	–	–	–	–
CCCCC(Sc1ccc(OCCCOc2ccccc2OC)cc1)C(=O)O (centres undefined)	Non-toxic	> 10	> 10	57.4	79.4	> 10	88.3	–	–	–
CCCCC(Sc1ccc(OCCCOc2ccc3ncccc3c2)cc1)C(=O)O (centres undefined)	Non-toxic	> 10	> 10	92.2	59	> 10	–	–	–	inactive
CCCCC(Sc1ccc(OCCCOc2ccc3ncccc3c2)cc1)C(=O)OCC (centres undefined)	Non-toxic	0.8	> 10	–	68.3	> 10	83.9	–	–	–
CCCCC(Sc1ccc(OCCCOc2cccc(C)c2C)cc1)C(=O)O (centres undefined)	Non-toxic	3	8.8	–	–	2.9	–	–	–	–
CCCCC(Sc1ccc(OCCCOc2ccccc2)cc1)C(=O)O (centres undefined)	Non-toxic	9.5	> 10	–	69.4	> 10	81.9	–	–	–
CCCCC(Sc1ccc(OCCCOc2cccc3c2CCCC3)cc1)C(=O)OCC (centres undefined)	Non-toxic	> 10	> 10	87.4	79.4	–	–	–	–	–
CCCC/C(=C\c1ccc(OCCCOc2cccc(C)c2C)cc1)C(=O)O	Non-toxic	1.6	> 10	–	88.9	> 10	28.3	–	–	–
CCCCC(Sc1ccc(OCCCOc2ccc(-c3ccccc3)cc2)cc1)C(=O)OCC (centres undefined)	Non-toxic	> 10	> 10	91.5	83	–	–	–	–	–
CCCCC(Sc1ccc(OCCCOc2ccc(C)cc2)cc1)C(=O)O (centres undefined)	Non-toxic	5.2	> 10	–	67.6	9.3	–	–	–	–
CCCCC(Sc1ccc(OCCCOc2ccccc2C)cc1)C(=O)O (centres undefined)	Non-toxic	4.8	> 10	–	58.3	8.8	–	–	–	–
CCCC[C@H](Sc1ccc(OCCCOc2cccc(C)c2C)cc1)C(=O)O	Non-toxic	2	8.2	–	–	4.6	–	–	–	–
CCCCC(Sc1ccc(OCCCOc2cccc(C)c2)cc1)C(=O)O (centres undefined)	Non-toxic	4.8	> 10	–	79.3	> 10	58	–	–	–
